Measured values as given in ChEMBL document CHEMBL4613270, “Structure-Activity Relationship Study Enables the Discovery of a Novel Berberine Analogue as the RXRα Activator to Inhibit Colon Cancer” (J Med Chem, 2020).
Calls of active or inactive are those of the source. The rule behind the calls is not given here.

Assays:
[1] = tested on: KM12C; assay: Inhibition of cell proliferation of human KM12C cells at 25 to 50 uM incubated for 15 hrs by EdU assay; assay type: functional, cell-based
How it was run: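 KM12C cells grown in MEM with 10% FBS, penicillin/streptomycin, nonessential amino acids and vitamins at 37 °C, 5% CO2. Proliferation was scored with an EdU incorporation kit, and cells were examined under a fluorescence microscope.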

[2] = tested on: HCT-116; assay: Inhibition of cell proliferation of human HCT116 cells at 30 to 60 uM incubated for 15 hrs by EdU assay; assay type: functional, cell-based
How it was run: (§1)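 Colon cancer cells treated for 15 h. Proliferation measured in 96-well plates using an EdU incorporation kit, with cells examined under a fluorescence microscope.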

[3] = tested on: SW-620; assay: Inhibition of cell proliferation of human SW620 cells at 40 to 80 uM incubated for 15 hrs by EdU assay; assay type: functional, cell-based; how it was run: as §1
[4] = biological target: T1, Retinoic acid receptor RXR-alpha (Homo sapiens) (UniProt P19793); assay: Activation of RXRalpha in human HCT116 cells assessed as […] protein expression at 30 to 60 uM incubated for 15 hrs by Western blot analysis; assay type: cell-based; conditions: HCT-116
T1 sequence (whole entry): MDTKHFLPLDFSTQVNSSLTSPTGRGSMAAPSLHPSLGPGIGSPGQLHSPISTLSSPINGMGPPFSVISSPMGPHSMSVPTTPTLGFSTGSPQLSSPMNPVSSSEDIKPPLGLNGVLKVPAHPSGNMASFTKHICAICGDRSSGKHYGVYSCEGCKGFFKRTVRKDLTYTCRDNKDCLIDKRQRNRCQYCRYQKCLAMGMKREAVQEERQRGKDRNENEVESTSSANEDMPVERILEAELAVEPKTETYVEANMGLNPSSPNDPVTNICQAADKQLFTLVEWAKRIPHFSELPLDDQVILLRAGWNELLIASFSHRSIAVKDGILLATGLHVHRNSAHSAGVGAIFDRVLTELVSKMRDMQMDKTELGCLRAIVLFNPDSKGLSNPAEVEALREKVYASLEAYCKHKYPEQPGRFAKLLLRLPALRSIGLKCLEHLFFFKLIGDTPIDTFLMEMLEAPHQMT

[5] = biological target: T1, Retinoic acid receptor RXR-alpha (Homo sapiens); assay: Activation of RXRalpha in human HCT116 cells assessed as increase transactivational activity on RXRE at 30 to 60 uM incubated for 15 hrs by luciferase reporter gene assay; assay type: cell-based; conditions: HCT-116
How it was run: (§2)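 Endogenous RXRα transactivation on an RXRE luciferase reporter, lipofection-transfected; compound added 20 h post-transfection for 15 h; lysis in passive lysis buffer at 4 °C, 1 h; firefly and Renilla luciferase activities read by dual-luciferase assay.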

[6] = biological target: T1, Retinoic acid receptor RXR-alpha (Homo sapiens); assay: Activation of RXRalpha in human SW620 cells assessed as increase transactivational activity on RXRE at 40 to 80 uM incubated for 15 hrs by luciferase reporter gene assay; assay type: cell-based; conditions: SW-620; how it was run: as §2
[7] = biological target: T1, Retinoic acid receptor RXR-alpha (Homo sapiens); assay: Binding affinity to His-tagged RXRalpha LBD (unknown origin) expressed in Escherichia coli strain BL21 (DE3) at 200 uM by STD-NMR spectroscopy
[8] = biological target: T1, Retinoic acid receptor RXR-alpha (Homo sapiens); assay: Activation of RXRalpha in human KM12C cells assessed as inhibition of Wnt/beta-catenin-dependent transcriptional activity at 25 to 50 uM incubated for 15 hrs by TOP/FOP luciferase assay; assay type: cell-based
How it was run: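 TOP/FOP reporter: cells co-transfected by lipofection with pRL-TK plus TOPflash or FOPflash; compound added 20 h after transfection for 15 h; passive lysis at 4 °C, 1 h; firefly and Renilla luciferase measured by dual-luciferase assay.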

[9] = biological target: T1, Retinoic acid receptor RXR-alpha (Homo sapiens); assay: Activation of RXRalpha in human KM12C cells assessed as reduction in c-Myc mRNA expression at 25 to 50 uM incubated for 15 hrs by real-time PCR analysis; assay type: cell-based
[10] = biological target: T1, Retinoic acid receptor RXR-alpha (Homo sapiens); assay: Activation of RXRalpha in human HCT116 cells assessed as reduction in Cdc2 protein expression at 30 to 60 uM incubated for 15 hrs by Western blot analysis; assay type: cell-based; conditions: HCT-116
[11] = biological target: T1, Retinoic acid receptor RXR-alpha (Homo sapiens); assay: Activation of RXRalpha in human HCT116 cells assessed as reduction in Cdc2 mRNA expression at 30 to 60 uM incubated for 15 hrs by real-time PCR analysis; assay type: cell-based; conditions: HCT-116
[12] = biological target: T1, Retinoic acid receptor RXR-alpha (Homo sapiens); assay: Activation of RXRalpha in human HCT116 cells assessed as reduction in c-Myc mRNA expression at 30 to 60 uM incubated for 15 hrs by real-time PCR analysis; assay type: cell-based; conditions: HCT-116
[13] = biological target: T1, Retinoic acid receptor RXR-alpha (Homo sapiens); assay: Activation of RXRalpha in human KM12C cells assessed as reduction in Cdc2 mRNA expression at 25 to 50 uM incubated for 15 hrs in presence of RXRalpha shRNA by real-time PCR analysis; assay type: cell-based
[14] = biological target: T1, Retinoic acid receptor RXR-alpha (Homo sapiens); assay: Activation of RXRalpha in human KM12C cells assessed as reduction in c-Myc protein expression at 25 to 50 uM incubated for 15 hrs in presence of RXRalpha shRNA by Western blot analysis; assay type: cell-based
[15] = biological target: T1, Retinoic acid receptor RXR-alpha (Homo sapiens); assay: In-vivo activation of RXRalpha in BALB/c mouse xenografted with human KM12C cells assessed as increase in p21 (WAF1/CIP) protein expression at 100 mg/kg, ig dosed daily for 15 days by Western blot analysis; assay type: functional, organism-based
[16] = biological target: T1, Retinoic acid receptor RXR-alpha (Homo sapiens); assay: In-vivo activation of RXRalpha in BALB/c mouse xenografted with human KM12C cells assessed as effect on PCNA protein expression at 100 mg/kg, ig dosed daily for 15 days by immunohistochemistry analysis; assay type: functional, organism-based
[17] = Hepatotoxicity in BALB/c mouse xenografted with human KM12C cells assessed as induction of hepatocellular morphology damage at 100 mg/kg, ig dosed daily for 15 days by H and E staining; assay type: toxicity, organism-based; conditions: in vivo, po, 360 h
[18] = tested on: MEF; assay: Toxicity in mouse MEF cells assessed a reduction in cell viability at 6.25 to 100 uM incubated for 15 hrs by MTT assay; assay type: cell-based
How it was run: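 HIEC-6 cells grown in MEM with 4% FBS, HEPES, GlutaMAX and 10 ng/mL EGF. MEF cells grown in DMEM high glucose with 10% FBS. Cells plated at 1×10⁴ per well and treated with a concentration series for 15 h. Viability read by MTT: 4 h at 37 °C, DMSO solubilization, absorbance at 570 nm.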

[19] = Toxicity in BALB/c mouse xenografted with human KM12C cells assessed as effect on biochemical parameter by measuring ALP level at 100 mg/kg, ig dosed daily for 15 days by automatic chemistry analyzer based analysis (reference value: 76.53 +/- 4.31 U/L); assay type: organism-based; conditions: in vivo, po, 360 h
[20] = Toxicity in BALB/c mouse xenografted with human KM12C cells assessed as effect on biochemical parameter by measuring triglyceride level at 100 mg/kg, ig dosed daily for 15 days by automatic chemistry analyzer based analysis (reference value: 0.96 +/- 0.056 mmol/L); assay type: organism-based; conditions: in vivo, po, 360 h
[21] = Tmax in Sprague-Dawley rat at 100 mg/kg, ig measured after 0.083 to 36 hrs by LC-MS/MS analysis; assay type: ADME, organism-based; conditions: in vivo, po
How it was run: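 SD rats (200 ± 20 g) randomized to three groups; single intragastric dose of 100 mg/kg or vehicle (0.5% CMC-Na). Tail-vein blood (0.5 mL) drawn at 0.083, 0.25, 0.5, 1, 2, 4, 8, 12, 24 and 36 h. Plasma separated by centrifugation at 2000 rpm for 10 min, frozen at -80 °C, then quantified by LC-MS/MS.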

Row | Structure (SMILES) | Activity [8] | Activity [9] | Activity [10] | Activity [11] | Activity [12] | Activity [15] | Activity [16] | Activity [19] | Activity [20] | Tmax [21] | other results
1 | COc1ccc2c(c1)CC[n+]1cc3c(OC)cccc3cc1-2.[Cl-] | Active | Active | Active | Active | Active | Active | Active | 78.35 U/L | 0.74 mmol/L | 2 h | inhibition [1]: Active; inhibition [2]: Active; inhibition [3]: Active; Activity [4]: Active; Activity [5]: Active; Activity [6]: Active; Activity [7]: Active; Activity [13]: inactive; Activity [14]: inactive; Activity [17]: Non-Toxic; Activity [18]: Non-Toxic
2 | COc1ccc2cc3[n+](cc2c1OC)CCc1cc2c(cc1-3)OCO2.[Cl-] [BERBERINE CHLORIDE] | Active | Active | Active | Active | Active | Active | Active | 71.28 U/L | 0.77 mmol/L | 2 h | 
